Results: ChEMBL document CHEMBL5338796, “Discovery of a Selective and Orally Bioavailable FGFR2 Degrader for Treating Gastric Cancer” (J Med Chem, 2023)
Calls of active or inactive are those of the source. No cut-off for these calls is given here.

Experiments:
[1] = molecular target: T1, Fibroblast growth factor receptor (Homo sapiens) (UniProt P22607+P11362+P22455+P21802); test: Induction of FGFR degradation in human KATO III stomach cancer cell line assessed as reduction in PLCgamma phosphorylation at 50 nM measured for 6 hrs; format: cell-based
T1 sequence (P11362 whole entry, looked up): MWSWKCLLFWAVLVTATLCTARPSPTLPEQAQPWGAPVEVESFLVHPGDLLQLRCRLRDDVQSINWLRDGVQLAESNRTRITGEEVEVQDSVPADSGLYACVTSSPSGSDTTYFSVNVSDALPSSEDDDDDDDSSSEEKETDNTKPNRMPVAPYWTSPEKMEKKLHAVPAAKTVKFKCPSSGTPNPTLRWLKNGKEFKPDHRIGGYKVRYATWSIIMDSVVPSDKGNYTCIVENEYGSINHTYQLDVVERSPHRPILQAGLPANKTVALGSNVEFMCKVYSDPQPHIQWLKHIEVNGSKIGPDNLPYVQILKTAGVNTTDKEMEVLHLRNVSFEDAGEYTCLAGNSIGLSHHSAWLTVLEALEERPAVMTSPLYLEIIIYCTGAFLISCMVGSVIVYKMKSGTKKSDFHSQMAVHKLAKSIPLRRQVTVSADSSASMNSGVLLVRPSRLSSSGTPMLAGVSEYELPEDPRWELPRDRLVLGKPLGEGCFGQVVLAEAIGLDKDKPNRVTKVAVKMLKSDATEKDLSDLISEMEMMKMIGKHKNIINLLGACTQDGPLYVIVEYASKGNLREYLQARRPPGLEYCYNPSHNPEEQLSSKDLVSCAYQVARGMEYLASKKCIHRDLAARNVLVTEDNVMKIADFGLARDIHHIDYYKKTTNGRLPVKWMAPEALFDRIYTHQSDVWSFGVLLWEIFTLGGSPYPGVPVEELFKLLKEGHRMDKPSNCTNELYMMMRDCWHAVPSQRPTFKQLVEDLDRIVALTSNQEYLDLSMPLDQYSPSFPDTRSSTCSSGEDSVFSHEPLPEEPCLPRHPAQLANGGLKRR
T1 sequence (P21802 whole entry, looked up): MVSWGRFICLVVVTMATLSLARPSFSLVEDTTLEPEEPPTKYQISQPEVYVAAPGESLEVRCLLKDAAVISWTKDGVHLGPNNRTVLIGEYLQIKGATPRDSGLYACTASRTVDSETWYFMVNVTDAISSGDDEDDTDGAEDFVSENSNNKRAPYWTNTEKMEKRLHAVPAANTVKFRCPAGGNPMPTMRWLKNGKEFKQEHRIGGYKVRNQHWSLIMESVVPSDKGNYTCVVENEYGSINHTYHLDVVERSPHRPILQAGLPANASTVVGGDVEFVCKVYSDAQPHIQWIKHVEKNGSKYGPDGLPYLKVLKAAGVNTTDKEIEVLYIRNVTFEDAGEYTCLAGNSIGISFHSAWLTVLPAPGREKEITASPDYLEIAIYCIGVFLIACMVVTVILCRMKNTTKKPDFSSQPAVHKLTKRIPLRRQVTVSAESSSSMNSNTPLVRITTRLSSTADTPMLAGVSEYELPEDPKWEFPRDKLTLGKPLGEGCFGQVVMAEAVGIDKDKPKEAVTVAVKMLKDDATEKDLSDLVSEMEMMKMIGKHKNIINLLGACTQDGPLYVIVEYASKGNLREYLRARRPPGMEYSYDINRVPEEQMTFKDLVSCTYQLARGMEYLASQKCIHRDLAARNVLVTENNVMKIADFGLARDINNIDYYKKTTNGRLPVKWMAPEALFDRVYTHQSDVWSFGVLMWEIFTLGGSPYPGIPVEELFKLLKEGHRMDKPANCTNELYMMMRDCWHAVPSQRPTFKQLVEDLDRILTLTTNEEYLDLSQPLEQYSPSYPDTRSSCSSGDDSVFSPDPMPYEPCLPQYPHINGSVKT
T1 sequence (P22455 whole entry, looked up): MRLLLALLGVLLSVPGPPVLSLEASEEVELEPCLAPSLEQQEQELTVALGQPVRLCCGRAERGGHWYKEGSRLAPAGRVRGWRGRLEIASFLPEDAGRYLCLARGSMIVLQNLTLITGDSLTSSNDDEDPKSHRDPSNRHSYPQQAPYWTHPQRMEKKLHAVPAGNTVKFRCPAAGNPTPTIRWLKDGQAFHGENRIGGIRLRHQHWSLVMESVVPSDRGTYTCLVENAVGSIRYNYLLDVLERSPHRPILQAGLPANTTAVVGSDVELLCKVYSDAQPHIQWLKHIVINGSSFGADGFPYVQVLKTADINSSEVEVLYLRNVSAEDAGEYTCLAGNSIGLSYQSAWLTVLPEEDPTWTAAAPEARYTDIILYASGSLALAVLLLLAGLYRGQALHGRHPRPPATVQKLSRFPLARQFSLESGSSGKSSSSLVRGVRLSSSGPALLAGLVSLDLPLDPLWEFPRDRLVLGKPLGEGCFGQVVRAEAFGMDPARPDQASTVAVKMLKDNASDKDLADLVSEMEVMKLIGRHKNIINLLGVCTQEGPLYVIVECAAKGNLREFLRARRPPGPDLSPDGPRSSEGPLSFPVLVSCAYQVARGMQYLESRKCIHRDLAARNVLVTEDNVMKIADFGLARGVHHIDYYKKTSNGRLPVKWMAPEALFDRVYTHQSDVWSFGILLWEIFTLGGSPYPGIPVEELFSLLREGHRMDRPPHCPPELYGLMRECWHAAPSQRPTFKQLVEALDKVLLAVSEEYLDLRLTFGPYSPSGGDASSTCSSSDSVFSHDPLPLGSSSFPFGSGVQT
T1 sequence (P22607 whole entry, looked up): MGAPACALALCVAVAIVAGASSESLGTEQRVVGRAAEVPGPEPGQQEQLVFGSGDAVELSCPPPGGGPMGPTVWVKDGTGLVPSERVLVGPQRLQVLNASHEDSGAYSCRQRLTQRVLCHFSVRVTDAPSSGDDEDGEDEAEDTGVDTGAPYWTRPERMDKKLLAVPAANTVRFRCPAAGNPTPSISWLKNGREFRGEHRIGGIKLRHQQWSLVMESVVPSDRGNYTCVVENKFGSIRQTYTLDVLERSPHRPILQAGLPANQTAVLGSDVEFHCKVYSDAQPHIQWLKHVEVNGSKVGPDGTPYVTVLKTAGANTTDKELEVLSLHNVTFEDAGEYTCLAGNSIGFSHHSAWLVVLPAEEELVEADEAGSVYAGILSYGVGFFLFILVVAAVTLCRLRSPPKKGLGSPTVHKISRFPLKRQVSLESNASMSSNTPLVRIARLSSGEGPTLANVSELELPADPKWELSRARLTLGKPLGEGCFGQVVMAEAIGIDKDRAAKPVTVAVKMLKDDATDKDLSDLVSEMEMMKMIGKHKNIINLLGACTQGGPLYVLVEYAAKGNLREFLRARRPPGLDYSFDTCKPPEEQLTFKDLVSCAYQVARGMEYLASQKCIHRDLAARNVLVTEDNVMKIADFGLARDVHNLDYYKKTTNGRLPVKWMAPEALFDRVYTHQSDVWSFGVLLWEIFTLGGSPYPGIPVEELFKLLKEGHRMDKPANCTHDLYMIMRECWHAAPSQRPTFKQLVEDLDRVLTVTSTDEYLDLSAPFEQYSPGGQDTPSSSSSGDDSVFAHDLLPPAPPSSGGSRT
Procedure, shortened: (§1)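 KATO III cells incubated 6 h with 50 nM compound, then stimulated with FGF1 for 10 min; pFGFR, pPLCγ1 (Tyr783) and pFRS2α immunoblotted.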

SNU-16 = test: Antitumor activity against human SNU-16 cells xenografted in BALB/c nude mouse assessed as reduction in FGFR phosphorylation in tumor at 20 mg/kg, po measured at 4 hrs; format: functional, organism-based
Procedure, shortened: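 Female BALB/c nude mice, 5 weeks old (20–22 g), s.c. right-flank SNU-16 implants, randomized by body weight into groups (n = 5) once tumours reached 50–100 mm3. Dosing 20 mg/kg/day intragastric in 0.5% CMC-Na for 15 d; vehicle controls. Tumour width and length measured every 2 days; tumours harvested 4 h after last dose and lysates immunoblotted for pFGFR, FGFR2, pPLCγ, pErk.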

[2] = molecular target: T2, Protein cereblon/Fibroblast growth factor receptor 2 (Homo sapiens, UniProt P21802+Q96SW2); test: PROTAC activity at CRBN/FGFR2 in human KATO III stomach cancer cell line assessed as FGFR2 degradation by measuring FGFR2 expression level at 100 nM measured after 12 hrs by Western blotting analysis relative to control; format: cell-based
T2 sequence (P21802 22-821 limits assumed): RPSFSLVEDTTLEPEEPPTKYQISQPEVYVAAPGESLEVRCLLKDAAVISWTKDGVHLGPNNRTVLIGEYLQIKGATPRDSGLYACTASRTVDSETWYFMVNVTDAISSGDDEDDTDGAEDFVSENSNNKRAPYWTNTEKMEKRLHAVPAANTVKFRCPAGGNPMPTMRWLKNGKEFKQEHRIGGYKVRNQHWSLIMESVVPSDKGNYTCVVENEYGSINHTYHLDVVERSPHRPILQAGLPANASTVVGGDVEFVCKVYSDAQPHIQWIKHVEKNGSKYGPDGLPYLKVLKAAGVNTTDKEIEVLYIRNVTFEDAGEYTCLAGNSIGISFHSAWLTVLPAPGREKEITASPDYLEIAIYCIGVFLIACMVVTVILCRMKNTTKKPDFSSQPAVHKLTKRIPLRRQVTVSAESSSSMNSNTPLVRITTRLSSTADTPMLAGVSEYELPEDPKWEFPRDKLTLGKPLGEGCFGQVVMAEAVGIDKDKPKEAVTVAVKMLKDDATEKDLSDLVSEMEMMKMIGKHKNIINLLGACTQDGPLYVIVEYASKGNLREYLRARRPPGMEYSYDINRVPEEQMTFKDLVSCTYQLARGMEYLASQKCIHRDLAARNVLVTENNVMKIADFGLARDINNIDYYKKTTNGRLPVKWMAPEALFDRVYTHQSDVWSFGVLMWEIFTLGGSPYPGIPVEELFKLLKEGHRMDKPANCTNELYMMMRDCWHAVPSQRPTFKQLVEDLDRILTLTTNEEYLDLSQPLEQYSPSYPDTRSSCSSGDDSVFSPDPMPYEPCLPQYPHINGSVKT
T2 sequence (Q96SW2 whole entry partner): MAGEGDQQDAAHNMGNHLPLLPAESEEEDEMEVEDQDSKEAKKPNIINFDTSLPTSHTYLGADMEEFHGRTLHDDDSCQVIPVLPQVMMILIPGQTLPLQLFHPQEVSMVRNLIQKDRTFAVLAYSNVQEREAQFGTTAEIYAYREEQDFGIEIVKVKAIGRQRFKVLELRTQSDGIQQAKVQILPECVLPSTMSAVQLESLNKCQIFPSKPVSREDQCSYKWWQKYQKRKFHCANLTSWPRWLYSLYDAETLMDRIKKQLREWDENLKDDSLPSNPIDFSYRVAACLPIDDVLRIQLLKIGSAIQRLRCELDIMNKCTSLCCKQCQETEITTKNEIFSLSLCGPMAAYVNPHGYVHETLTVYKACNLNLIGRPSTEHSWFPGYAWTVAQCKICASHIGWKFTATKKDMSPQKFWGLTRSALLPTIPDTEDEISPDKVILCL
Procedure, shortened: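 Time course in KATO III cells: FGFR2/β-actin by Western blot at successive treatment times, normalized to DMSO control.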

[3] = molecular target: Tyrosine-protein kinase ABL1 (Homo sapiens) (UniProt P00519); test: Inhibition of human ABL1 at 1000 nM by KINOMEscan analysis relative to control
[4] = molecular target: T2, Protein cereblon/Fibroblast growth factor receptor 2; test: PROTAC activity at CRBN/FGFR2 in human KATO III stomach cancer cell line at 100 nM measured for 6 hrs by Western blot analysis relative to control; format: cell-based
Procedure, shortened: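 KATO III cells treated for 6 h at the stated concentrations, added from 10 mM DMSO stocks (final DMSO below 0.5%). Cells were washed with PBS and lysed in 2× loading buffer, then run on SDS-PAGE and blotted to PVDF. Anti-FGFR2 was applied overnight at 4 °C, with ECL detection. FGFR2 was expressed as FGFR2/β-actin, normalized to DMSO-treated cells, from three independent biological experiments.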

BaF3 = test: Antiproliferative activity against mouse BaF3 cells expressing Tel-FGFR3 assessed as cell growth inhibition measured after 72 hrs by celltiter-glo reagent based assay; format: functional; conditions: BaF3, 72 h
Procedure, shortened: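 Ba/F3 cells stably expressing cytoplasmic TEL-FGFR1, -2, -3 or -4 fusions were treated in 96-well format, final DMSO 0.1%, for 72 h. Viability read by CellTiter-Glo luminescence after 10 min at room temperature. Inhibition calculated from blank- and control-corrected RLU; IC50 from 4-parameter concentration–response fit.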

[5] = molecular target: T1, Fibroblast growth factor receptor (Homo sapiens); test: Induction of FGFR degradation in human KATO III stomach cancer cell line assessed as reduction in FRS2 phosphorylation at 50 nM measured for 6 hrs; format: cell-based; procedure, shortened: as §1
NCI-H716 = test: Antiproliferative activity against human NCI-H716 cells assessed as reduction in cell viability measured for 72 hrs by celltiter-glo reagent based assay; format: functional; conditions: NCI-H716, 72 h
Procedure, shortened: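 Cancer lines KATO III, SNU16, NCI-H716, NCI-H1975, MV-4-11 and HEK293T treated 72 h; antiproliferative IC50 given as mean ± s.d. from three independent biological experiments.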

[6] = Toxicity in ICR mouse assessed as change in heart weight at 20 mg/kg, po measured for 30 days; format: organism-based; conditions: in vivo, 720 h, time 30 day
Procedure, shortened: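 ICR mice (n = 6) were dosed orally at 20 mg/kg/day for 30 days, alongside vehicle-treated controls. Mortality and clinical signs were checked daily. At the end, body and organ weights were recorded. Heart, liver, spleen, lung and kidney were examined by hematoxylin and eosin staining.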

[7] = AUC (0 to infinity) in mouse at 3 mg/kg, iv measured at 0.083 to 24 hrs by LC-MS/MS analysis; conditions: in vivo
[8] = Volume of distribution at steady state in mice at 3 mg/kg, iv measured at 0.083 to 24 hrs by LC-MS/MS analysis; conditions: mouse, in vivo, read-out: Vdss

For `COc1cc(OC)c(Cl)c(NC(=O)N(C)c2cc(Nc3ccc(N4CCN(C(=O)C5CCN(c6ccc7c(c6)C(=O)N(C6CCC(=O)NC6=O)C7=O)CC5)CC4)cc3)ncn2)c1Cl` (stereo unspecified), which Activity [1] is on record?
The Activity was “Active”.

What about the Activity (SNU-16) of the same molecule?
Its Activity is “Active”.

What about the Activity [2] of the same molecule?
The Activity was 90%.

What about the inhibition [3] of the same molecule?
The inhibition was 47%.

What about the Activity [4] of the same molecule?
Its Activity is 77%.

And the IC50 (BaF3)?
The IC50 was 139 nM.

And the Activity [5]?
The Activity was “Active”.

And the IC50 (NCI-H716)?
Its IC50 is 3.2 nM.

And the Activity [6]?
Its Activity is “Non-Toxic”.

And the AUC(0-inf) [7]?
Its AUC(0-inf) is 422 ng·h/mL.

What about the Vd [8] of the same molecule?
The Vd was 6.23 L/kg.
